{"source": "ChEMBL document CHEMBL4024709", "about": "“Synthesis and biological evaluation of hypoxia-activated prodrugs of SN-38” (Eur J Med Chem, 2017)", "key": {"[1]": {"assay": "Stability of the compound in phosphate buffered saline assessed as compound remaining at 5 uM after 48 hrs by HPLC method", "assay_type": "physicochemical", "details": "read-out: Stability", "procedure,_shortened": "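Compound held in 10 mM PBS pH 7.4 at 37 °C for 48 h; percent remaining measured.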"}, "[2]": {"test_system": "HT-29", "assay": "Cytotoxicity against human HT-29 cells pretreated for 24 hrs under hypoxic condition followed by compound washout measured after 72 hrs by MTT assay", "assay_type": "functional, cell-based", "procedure,_shortened": "(§1)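 HT29 in McCoy's 5A, H460 in RPMI 1640, each with 10% FBS and 1% pen-strep, 37 °C, 5% CO2. Seeded and grown 24 h, then exposed for 24 h to serial dilutions (DMSO ≤0.1% final) in hypoxia (94% N2/5% CO2/1% O2 chamber) or air.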"}, "[3]": {"assay": "Stability of the compound in mouse liver microsomes assessed as compound remaining at 5 uM after 6 hrs in presence of NADPH by HPLC method", "assay_type": "ADME, microsome", "details": "read-out: Stability", "procedure,_shortened": "(§2)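 Final mix: 5 µM compound, mouse liver microsomes 1 mg/mL, 5 mM MgCl2, ±1 mM NADPH, in 10 mM PBS pH 7.4 at 37 °C. Preincubated, then started by adding microsomes. Samples at 0–6 h quenched with cold methanol and centrifuged. Supernatant run on C18 HPLC (5–95% CH3CN/0.1% TFA, 373 nm); percent remaining at 6 h.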"}, "[4]": {"test_system": "NCI-H460", "assay": "Cytotoxicity against human NCI-H460 cells pretreated for 24 hrs under hypoxic condition followed by compound washout measured after 72 hrs by MTT assay", "assay_type": "functional, cell-based", "procedure,_shortened": "as §1"}, "[5]": {"test_system": "HT-29", "assay": "Cytotoxicity against human HT-29 cells pretreated for 24 hrs under normoxic condition followed by compound washout measured after 72 hrs by MTT assay", "assay_type": "cell-based", "procedure,_shortened": "as §1"}, "[6]": {"test_system": "NCI-H460", "assay": "Cytotoxicity against human NCI-H460 cells pretreated for 24 hrs under normoxic condition followed by compound washout measured after 72 hrs by MTT assay", "assay_type": "cell-based", "procedure,_shortened": "as §1"}, "[7]": {"assay": "Stability of the compound in mouse liver microsomes assessed as compound remaining at 5 uM after 6 hrs in absence of NADPH by HPLC method", "assay_type": "ADME, microsome", "details": "read-out: Stability", "procedure,_shortened": "as §2"}, "[8]": {"test_system": "HT-29", "assay": "Selectivity ratio of IC50 for human HT-29 cells under normoxic condition to IC50 for human HT-29 cells under hypoxic condition"}, "[9]": {"test_system": "NCI-H460", "assay": "Selectivity ratio of IC50 for human NCI-H460 cells under normoxic condition to IC50 for human NCI-H460 cells under hypoxic condition"}}, "note": "pIC50: −log10 of the molar value.", "data": [{"smiles": "CCc1c2c(nc3ccc(OC(=O)N(C)CCN(C)C(=O)OCc4cnc([N+](=O)[O-])n4C)cc13)-c1cc3c(c(=O)n1C2)COC(=O)[C@]3(O)CC", "values": [{"measurement": "remaining at 48 h, 5 µM", "setting": "[1]", "result": 99, "unit": "%"}, {"measurement": "pIC50", "setting": "[2]", "result": 4.12}, {"measurement": "remaining at 6 h, 5 µM", "setting": "[3]", "result": 13, "unit": "%"}, {"measurement": "pIC50", "setting": "[4]", "result": 5.12}, {"measurement": "pIC50", "setting": "[5]", "result": "< 4.00"}, {"measurement": "pIC50", "setting": "[6]", "result": 5.08}, {"measurement": "remaining at 6 h, 5 µM", "setting": "[7]", "result": 92, "unit": "%"}, {"measurement": "Ratio IC50", "setting": "[8]", "result": ">1.32"}, {"measurement": "Ratio IC50", "setting": "[9]", "result": 1.09}]}, {"smiles": "CCc1c2c(nc3ccc(OCc4cnc([N+](=O)[O-])n4C)cc13)-c1cc3c(c(=O)n1C2)COC(=O)[C@]3(O)CC", "values": [{"measurement": "remaining at 48 h, 5 µM", "setting": "[1]", "result": 100, "unit": "%"}, {"measurement": "pIC50", "setting": "[2]", "result": 5.41}, {"measurement": "remaining at 6 h, 5 µM", "setting": "[3]", "result": 72, "unit": "%"}, {"measurement": "pIC50", "setting": "[4]", "result": 6.85}, {"measurement": "pIC50", "setting": "[5]", "result": 4.83}, {"measurement": "pIC50", "setting": "[6]", "result": 6.28}, {"measurement": "remaining at 6 h, 5 µM", "setting": "[7]", "result": 94, "unit": "%"}, {"measurement": "Ratio IC50", "setting": "[8]", "result": 3.82}, {"measurement": "Ratio IC50", "setting": "[9]", "result": 3.71}]}, {"smiles": "CCc1c2c(nc3ccc(O)cc13)-c1cc3c(c(=O)n1C2)COC(=O)[C@]3(O)CC", "note": "[7-ETHYL-10-HYDROXYCAMPTOTHECIN]", "values": [{"measurement": "pIC50", "setting": "[2]", "result": 5.43}, {"measurement": "pIC50", "setting": "[4]", "result": 7.22}, {"measurement": "pIC50", "setting": "[5]", "result": 5.56}, {"measurement": "pIC50", "setting": "[6]", "result": 7.30}, {"measurement": "Ratio IC50", "setting": "[8]", "result": 0.74}, {"measurement": "Ratio IC50", "setting": "[9]", "result": 0.83}]}, {"smiles": "Cn1c(COP(=O)(NCCBr)NCCBr)cnc1[N+](=O)[O-]", "note": "[EVOFOSFAMIDE]", "values": [{"measurement": "pIC50", "setting": "[2]", "result": 4.31}, {"measurement": "pIC50", "setting": "[4]", "result": 5.04}, {"measurement": "pIC50", "setting": "[5]", "result": "< 4.00"}, {"measurement": "pIC50", "setting": "[6]", "result": 4.29}, {"measurement": "Ratio IC50", "setting": "[8]", "result": ">2.02"}, {"measurement": "Ratio IC50", "setting": "[9]", "result": 5.61}]}]}
